# Bioassay records (PubChem BioAssay)
# Rows were chosen to be rich in hits. Some 5.4% of all compounds tested hit in one or more screens of this group.
# PLAP act: human PLAP activation; P05187; purified PLAP enzyme, luminescent substrate read-out; hits give high values; activation fold at 20 µM; 96,000 tested, 1.2% active; AID 696; in the data active means activation fold above about 2
# tolC growth inh: growth inhibitors of E. coli BW25113 tolC mutant. OD615. growth inhibition, % at 10 µM (by protocol). 65,000 tested, 2.2% active. AID 573;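 active means growth inhibition at or above a cutoff equal to the mean over every tested compound plus 3 SD, cut at about 60% in these data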;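 further: growth measured after 20 h incubation at 37 °C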
#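 signal = optical density read at 615 nm | test system = E. coli ΔtolC::kan strain BW25113 | timing = 20 h compound exposure of bacteria at 37 °C | buffer or medium = LB medium plus 50 µg/mL kanamycin | compound dosing = 10 µM final, single dose | evaluation = % inhibition of E. coli growth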
# E coli WT exp: E. coli BW25113 growth inhibition, expanded screen; 98,000 tested, 0.15% active; OD600 absorbance; growth inhibition, % at 100 µM;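 active means growth inhibition above about 50% at one test dose, limit read from the data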;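 further: growth measured after 20 h incubation at 37 °C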
# PostGolgi ctrl: growth of the yeast control strain, post-Golgi counter-screen; efflux-deficient yeast background strain, growth absorbance A615, 16 h; inhibition, % at 10 µM; 98,000 tested, 5% active; AID 738
# PostGolgi yeast: growth inhibition of a yeast mutant, post-Golgi transport screen; post-Golgi transport phenotypic cell assay; inhibition, % at 10 µM; 98,000 tested, 0.9% active;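 further: yeast cells grown in 1536-well plates; yeast grown about 18 h at 30C before absorbance read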
# HePTP inhibitor: inhibitors of human HePTP phosphatase. recombinant HePTP phosphatase activity, OD absorbance. inhibition, % at 20 µM. 110,000 tested, 0.64% active. AID 521; in the data active means inhibition above about 50%;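 further: plate controls were vehicle for no effect and reference inhibitor for full effect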
# Target sequence (P35236 whole entry, looked up): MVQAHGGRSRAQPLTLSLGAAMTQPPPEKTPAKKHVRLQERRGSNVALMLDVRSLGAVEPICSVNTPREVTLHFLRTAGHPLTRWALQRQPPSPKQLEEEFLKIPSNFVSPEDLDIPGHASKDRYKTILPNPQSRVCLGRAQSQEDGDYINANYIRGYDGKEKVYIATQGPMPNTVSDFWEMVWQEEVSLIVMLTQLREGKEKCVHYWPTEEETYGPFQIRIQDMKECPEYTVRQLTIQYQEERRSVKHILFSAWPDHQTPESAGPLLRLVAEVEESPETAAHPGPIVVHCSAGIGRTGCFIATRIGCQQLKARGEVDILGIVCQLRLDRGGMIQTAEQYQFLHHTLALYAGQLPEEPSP
# Active calls of the source: *; . = no result shown. Unless noted, no stated cut-off is given here; in the data, active means inhibition above about 30%; inactive means the rest.
SMILES,PLAP act,tolC growth inh,E coli WT exp,PostGolgi ctrl,PostGolgi yeast,HePTP inhibitor
Cc1csc(NC(=O)CN2C(=O)C3CC=CCC3C2=O)n1 (stereo unspecified),0.9,.,-3,11,2,.
O=C(Nc1nc(-c2cccs2)cs1)c1ccc(Cl)cc1,0.9,.,-12,8,-5,.
C=CCN1C(=O)/C(=C/c2cccc([N+](=O)[O-])c2)C(=O)NC1=S,.,.,.,.,.,10
Cc1ccccc1-c1nnc(SCc2ccccc2F)o1,1,64*,-9,5,12,8
COc1ccccc1-n1c(SCC(=O)NC(C)(C)C)nc(O)cc1=O,1.6,-7,-1,5,2,8
CCCn1c(=S)[nH]c2cc(C(=O)N3CCCC(C(=O)OCC)C3)ccc2c1=O (stereo unspecified),1.2,16,-8,9,0,-7
COc1ccccc1NC(=O)CN(c1ccc(Cl)cc1Cl)S(=O)(=O)c1ccccc1,.,.,.,.,.,1
Cn1cccc1/C=N/n1cnnc1,0.9,5,5,3,11,5
COCC(C)n1c(C)cc(C(=O)CSc2nc3ccccc3c(=O)[nH]2)c1C (stereo unspecified),1.2,0,-4,16,28,1
O=C(/C=C/c1ccccc1)CC(O)(c1ccccc1)C(F)(F)F (stereo unspecified),0.7,.,8,70*,6,.
COc1ccc(N2CCN(C(c3nnnn3CCc3ccccc3)C(C)C)CC2)cc1 (stereo unspecified),0.9,14,-6,35*,9,3
O=C(Nc1nnc(C2CC2)s1)c1cc(-c2ccccc2)nn1-c1ccccc1,1.9,67*,-11,25,39*,4
COc1cc(Cl)c(C)cc1NC(=O)COc1cc(C)nc(C(C)C)n1,1.1,6,2,-1,9,6
Cc1cc(C(C)(C)C)oc1C(=O)N1CCN(C(=O)c2oc(C(C)(C)C)cc2C)CC1,1.2,-8,-1,14,-7,1
O=C(Nc1nc(N2C(=O)c3ccccc3C2=O)n(-c2ccccc2)n1)c1ccc(Cl)cc1,1.9,.,-5,35*,2,.
Cc1ccccc1NC(=O)C1CCCN(S(=O)(=O)c2cnc[nH]2)C1 (stereo unspecified),0.9,-6,-2,60*,4,8
CCn1c(=S)sc2c(=O)[nH]c(C)nc21,1,-3,-11,10,7,10
COc1ccc(Cl)cc1C(=O)N1CCN(c2ccccn2)CC1,1.2,.,4,3,-4,.
CCN1CCCC1CN(Cc1cc2cc(OC)ccc2[nH]c1=O)C(=O)NCc1ccccc1 (stereo unspecified),1.6,-2,-2,16,1,-1
COc1cc2c(C#N)c(N3CCc4ccccc4C3)nc(N)c2c(N)n1,1.4,74*,-14,77*,27,13
Cc1ccc(Cl)cc1N1CCN(Cc2nc3ccsc3c(=O)[nH]2)CC1,2.3*,.,6,21,0,.
CCN(CC)C(=O)CN1C(=O)C2(OCC(C)(c3ccccc3)CO2)c2ccccc21 (stereo unspecified),1.1,38,-10,31*,12,12
COc1ccc(C(c2c(O)ccc3ccccc23)N2CCOCC2)c(OC)c1 (stereo unspecified),1.6,7,-6,13,2,-14
Cc1cc(C(=O)OCC(=O)Nc2nc(-c3ccccc3)cs2)c(C)o1,1,6,-3,-3,-6,4
CC(C)(C)c1ccc(OCCn2ccccc2=O)cc1,1.7,7,4,8,-4,5
SMILES,PLAP act,tolC growth inh,E coli WT exp,PostGolgi ctrl,PostGolgi yeast,HePTP inhibitor
CCOc1ccc2[nH]c(=O)c(C(c3nnnn3CC3CCCO3)N3CCc4ccccc4C3)cc2c1 (stereo unspecified),1.8,26,-18,2,4,13
CCOC(=O)C1=CN(c2ccc(C)cc2)C=C(C(=O)OCC)C1c1ccc(C)s1,.,.,.,.,.,4
CCOc1ccc(C2C(C#N)=C(N)SC(N)=C2C#N)c(OCC)c1,1.1,10,-8,8,14,11
Cc1cc(N/C=C/C(=O)c2ccc(Cl)s2)no1,.,.,.,.,.,102*
O=C(NC(NC(=S)Nc1ccc(Cl)c(Cl)c1)C(Cl)(Cl)Cl)c1cccc([N+](=O)[O-])c1 (stereo unspecified),.,.,.,.,.,104*
Cc1ccc(OCCCNC(C)(C)C)c(C(C)(C)C)c1,.,.,.,.,.,6
O=C(CN1C(=O)/C(=C\c2ccccc2F)SC1=S)Nc1ccc(C(=O)O)cc1,.,.,.,.,.,53*
Nn1c(CN2CCCCC2)nc2ccccc2c1=O,1,-10,0,31*,-2,-6
Clc1ccc(-c2noc(CN3CCCC3)n2)cc1,1.1,0,13,37*,-1,4
Cc1nnc(NC(=O)c2cc(-c3ccc(Cl)cc3)nc3ccccc23)s1,.,.,.,.,.,-11
